This is an account of results in ChEMBL document CHEMBL1250442, “Inhibiting gene expression at transcription start sites in chromosomal DNA with antigene RNAs” (Nat Chem Biol, 2005).

SMILES strings stand for the structures. The source made the active and inactive calls. The rule behind the calls is not given here.

Experiment [1] deals with T47D. As to the kind of experiment: Inhibition of PR-A mRNA gene expression in human T47D cells at 100 nM by syber green assay. Format: functional. Put shortly:
(§1)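 T47D cells plated at 80,000/well without antibiotics two days before Oligofectamine transfection with agRNA duplex (25 or 100 nM final); medium changed at 24 h, harvest day 5 unless stated otherwise. TRIzol total RNA; PR mRNA by real-time PCR with SYBR Green: 50 °C 2 min, 95 °C 10 min, 40 cycles 95 °C 15 s/60 °C 1 min.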

Experiment [2] deals with T47D. As to the kind of experiment: Inhibition of PR-B gene expression in human T47D cells at 25 nM by syber green assay in presence of 10 nM estradiol. It is filed as functional, cell-based.
The test system of experiment [3] is T47D. The experiment in a line: Inhibition of androgen receptor expression in human T47D cells after 12 days at 100 nM by syber green assay. It is filed as functional, cell-based. Put shortly:
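AR expression in T47D cells, grown in RPMI-1640 with 10% FBS, NEAA and insulin. Plated antibiotic-free two days before Oligofectamine transfection with 100 nM duplex RNA; medium replaced after 24 h. TRIzol total RNA. SYBR Green real-time PCR: 50 °C 2 min, 95 °C 10 min, 40 cycles of 95 °C 15 s and 60 °C 1 min.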

Experiment [4] relates to T47D. The experiment in a line: Inhibition of PR-B mRNA gene expression in human T47D cells at 100 nM by syber green assay. Format: functional. An outline of the steps: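 T47D cells in RPMI-1640 with 10% FBS, NEAA, insulin, 37 °C, 5% CO2. Plated two days before transfection without antibiotics. Oligofectamine-mediated duplex RNA transfection at 100 nM final, medium changed at 24 h, harvest five days post-transfection. Total RNA extracted with TRIzol. hPR mRNA quantified by SYBR Green qPCR: 50 °C 2 min, 95 °C 10 min, then 40 cycles of 95 °C 15 s / 60 °C 1 min.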

In experiment [5] the test system is T47D. The experiment in a line: Inhibition of PR-A gene expression in human T47D cells at 25 nM by syber green assay in presence of 10 nM estradiol. Format: functional, cell-based.
Experiment [6] has as its system T47D. As to the kind of experiment: Inhibition of PR-A gene expression in human T47D cells at 25 nM by syber green assay. It is filed as functional. Put shortly:
as §1

The test system of experiment [7] is T47D. The experiment in a line: Inhibition of PR-B gene expression in human T47D cells at 25 nM by syber green assay. Format: functional. An outline of the steps:
as §1

`Cc1cn(CC(=O)N(CCNC(=O)CN(CCNC(=O)CN(CCNC(=O)CN(CCNC(=O)CN(CCNC(=O)CN(CCNC(=O)CN(CCNC(=O)CN(CCNC(=O)CN(CCNC(=O)CN(CCNC(=O)CN(CCNC(=O)CN(CCNC(=O)CN(CCNC(=O)CN(CCNC(=O)CN(CCNC(=O)CN(CCNC(=O)CN(CCNC(=O)CN(CCNC(=O)CN(CCNC(=O)CN(CCNC(=O)CN)C(=O)Cn2ccc(=O)[nH]c2=O)C(=O)Cn2ccc(N)nc2=O)C(=O)Cn2ccc(N)nc2=O)C(=O)Cn2cnc3c(N)ncnc32)C(=O)Cn2ccc(N)nc2=O)C(=O)Cn2ccc(N)nc2=O)C(=O)Cn2ccc(=O)[nH]c2=O)C(=O)Cn2ccc(N)nc2=O)C(=O)Cn2ccc(N)nc2=O)C(=O)Cn2ccc(N)nc2=O)C(=O)Cn2cnc3c(N)ncnc32)C(=O)Cn2cnc3c(=O)[nH]c(N)nc32)C(=O)Cn2ccc(N)nc2=O)C(=O)Cn2cnc3c(=O)[nH]c(N)nc32)C(=O)Cn2ccc(N)nc2=O)C(=O)Cn2ccc(N)nc2=O)C(=O)Cn2ccc(N)nc2=O)C(=O)Cn2ccc(N)nc2=O)C(=O)Cn2ccc(N)nc2=O)CC(=O)NCCN(CC(=O)NCC(=O)O)C(=O)Cn2cc(C)c(=O)[nH]c2=O)c(=O)[nH]c1=O`: the inhibition at 0.1 µM in the experiment with T47D [1] and in the experiment with T47D [4] was 34% each time. The inhibition result with T47D [2], in the experiment with T47D [3] and in the experiment with T47D [5] was “Active” in each case.
Turning to `Cc1cn(CC(=O)N(CCNC(=O)CN(CCNC(=O)CN(CCNC(=O)CN(CCNC(=O)CN(CCNC(=O)CN(CCNC(=O)CN(CCNC(=O)CN(CCNC(=O)CN(CCNC(=O)CN(CCNC(=O)CN(CCNC(=O)CN(CCNC(=O)CN(CCNC(=O)CN(CCNC(=O)CN(CCNC(=O)CN(CCNC(=O)CN(CCNC(=O)CN(CCNC(=O)CN(CCNC(=O)CN(CCNC(=O)CN)C(=O)Cn2cnc3c(=O)[nH]c(N)nc32)C(=O)Cn2ccc(N)nc2=O)C(=O)Cn2ccc(=O)[nH]c2=O)C(=O)Cn2ccc(N)nc2=O)C(=O)Cn2ccc(=O)[nH]c2=O)C(=O)Cn2ccc(N)nc2=O)C(=O)Cn2ccc(N)nc2=O)C(=O)Cn2cnc3c(N)ncnc32)C(=O)Cn2ccc(N)nc2=O)C(=O)Cn2ccc(N)nc2=O)C(=O)Cn2ccc(=O)[nH]c2=O)C(=O)Cn2ccc(N)nc2=O)C(=O)Cn2ccc(N)nc2=O)C(=O)Cn2ccc(N)nc2=O)C(=O)Cn2cnc3c(N)ncnc32)C(=O)Cn2cnc3c(=O)[nH]c(N)nc32)C(=O)Cn2ccc(N)nc2=O)C(=O)Cn2cnc3c(=O)[nH]c(N)nc32)C(=O)Cn2ccc(N)nc2=O)CC(=O)NCCN(CC(=O)NCC(=O)O)C(=O)Cn2cc(C)c(=O)[nH]c2=O)c(=O)[nH]c1=O`, the inhibition at 0.1 µM with T47D [1] and in the experiment on T47D [4] was 92% throughout. For the same molecule, the inhibition entry in the experiment with T47D [2], with T47D [3] and in the experiment with T47D [5] was “Active” throughout.
In the case of `Cc1cn(CC(=O)N(CCNC(=O)CN(CCNC(=O)CN(CCNC(=O)CN(CCNC(=O)CN(CCNC(=O)CN(CCNC(=O)CN(CCNC(=O)CN(CCNC(=O)CN(CCNC(=O)CN(CCNC(=O)CN(CCNC(=O)CN(CCNC(=O)CN(CCNC(=O)CN(CCNC(=O)CN(CCNC(=O)CN(CCNC(=O)CN(CCNC(=O)CN(CCNC(=O)CN(CCNC(=O)CN(CCNC(=O)CN(CCNC(=O)CN)C(=O)Cn2ccc(=O)[nH]c2=O)C(=O)Cn2ccc(N)nc2=O)C(=O)Cn2ccc(=O)[nH]c2=O)C(=O)Cn2cnc3c(=O)[nH]c(N)nc32)C(=O)Cn2cnc3c(=O)[nH]c(N)nc32)C(=O)Cn2ccc(N)nc2=O)C(=O)Cn2ccc(N)nc2=O)C(=O)Cn2cnc3c(N)ncnc32)C(=O)Cn2cnc3c(=O)[nH]c(N)nc32)C(=O)Cn2ccc(=O)[nH]c2=O)C(=O)Cn2ccc(N)nc2=O)C(=O)Cn2ccc(N)nc2=O)C(=O)Cn2cnc3c(N)ncnc32)C(=O)Cn2ccc(N)nc2=O)C(=O)Cn2cnc3c(N)ncnc32)C(=O)Cn2cnc3c(=O)[nH]c(N)nc32)C(=O)Cn2ccc(N)nc2=O)C(=O)Cn2ccc(=O)[nH]c2=O)C(=O)Cn2cnc3c(=O)[nH]c(N)nc32)C(=O)Cn2cc(C)c(=O)[nH]c2=O)CC(=O)O)c(=O)[nH]c1=O`, the values for the inhibition at 0.1 µM in the experiment on T47D [1] and in the experiment on T47D [4] were 97% and 100%, respectively. Besides, the inhibition at 0.025 µM in the experiment on T47D [6] worked out at 38%; in the experiment on T47D [7] it was 50%. Besides, the inhibition entry in the experiment with T47D [2] and with T47D [5] was “Active” each time.
Take `Cc1cn(CC(=O)N(CCNC(=O)CN(CCNC(=O)CN(CCNC(=O)CN(CCNC(=O)CN(CCNC(=O)CN(CCNC(=O)CN(CCNC(=O)CN(CCNC(=O)CN(CCNC(=O)CN(CCNC(=O)CN(CCNC(=O)CN(CCNC(=O)CN(CCNC(=O)CN(CCNC(=O)CN(CCNC(=O)CN(CCNC(=O)CN(CCNC(=O)CN(CCNC(=O)CN(CCNC(=O)CN(CCNC(=O)CN)C(=O)Cn2ccc(N)nc2=O)C(=O)Cn2ccc(=O)[nH]c2=O)C(=O)Cn2cnc3c(=O)[nH]c(N)nc32)C(=O)Cn2ccc(=O)[nH]c2=O)C(=O)Cn2ccc(N)nc2=O)C(=O)Cn2ccc(=O)[nH]c2=O)C(=O)Cn2cnc3c(=O)[nH]c(N)nc32)C(=O)Cn2cnc3c(=O)[nH]c(N)nc32)C(=O)Cn2ccc(N)nc2=O)C(=O)Cn2ccc(N)nc2=O)C(=O)Cn2cnc3c(N)ncnc32)C(=O)Cn2cnc3c(=O)[nH]c(N)nc32)C(=O)Cn2ccc(=O)[nH]c2=O)C(=O)Cn2ccc(N)nc2=O)C(=O)Cn2ccc(N)nc2=O)C(=O)Cn2cnc3c(N)ncnc32)C(=O)Cn2ccc(N)nc2=O)C(=O)Cn2cnc3c(N)ncnc32)C(=O)Cn2cnc3c(=O)[nH]c(N)nc32)CC(=O)NCCN(CC(=O)NCC(=O)O)C(=O)Cn2cc(C)c(=O)[nH]c2=O)c(=O)[nH]c1=O`: the results for the inhibition at 0.1 µM with T47D [1] and in the experiment on T47D [4] were 99% and 100%, respectively. The results for the inhibition at 0.025 µM with T47D [6] and in the experiment with T47D [7] were 50% and 55%, respectively. The inhibition result in the experiment with T47D [2] and in the experiment on T47D [5] was “Active” each time.
For `Cc1cn(CC(=O)N(CCNC(=O)CN(CCNC(=O)CN(CCNC(=O)CN(CCNC(=O)CN(CCNC(=O)CN(CCNC(=O)CN(CCNC(=O)CN(CCNC(=O)CN(CCNC(=O)CN(CCNC(=O)CN(CCNC(=O)CN(CCNC(=O)CN(CCNC(=O)CN(CCNC(=O)CN(CCNC(=O)CN(CCNC(=O)CN(CCNC(=O)CN(CCNC(=O)CN(CCNC(=O)CN(CCNC(=O)CN(CCNC(=O)CN)C(=O)Cn2ccc(N)nc2=O)C(=O)Cn2ccc(=O)[nH]c2=O)C(=O)Cn2cnc3c(=O)[nH]c(N)nc32)C(=O)Cn2cnc3c(=O)[nH]c(N)nc32)C(=O)Cn2ccc(N)nc2=O)C(=O)Cn2ccc(N)nc2=O)C(=O)Cn2cnc3c(N)ncnc32)C(=O)Cn2cnc3c(=O)[nH]c(N)nc32)C(=O)Cn2ccc(=O)[nH]c2=O)C(=O)Cn2ccc(N)nc2=O)C(=O)Cn2ccc(N)nc2=O)C(=O)Cn2cnc3c(N)ncnc32)C(=O)Cn2ccc(N)nc2=O)C(=O)Cn2cnc3c(N)ncnc32)C(=O)Cn2cnc3c(=O)[nH]c(N)nc32)C(=O)Cn2ccc(N)nc2=O)C(=O)Cn2ccc(=O)[nH]c2=O)C(=O)Cn2cnc3c(=O)[nH]c(N)nc32)C(=O)Cn2ccc(=O)[nH]c2=O)C(=O)Cn2cc(C)c(=O)[nH]c2=O)CC(=O)O)c(=O)[nH]c1=O`, the inhibition at 0.1 µM with T47D [1] worked out at 26%; in the experiment with T47D [4], 71%. The inhibition at 0.025 µM with T47D [6] and with T47D [7] was below 20% throughout. Moreover, the inhibition entry with T47D [2] and in the experiment with T47D [5] was “Active” in each case.
Take `Cc1cn(CC(=O)N(CCNC(=O)CN(CCNC(=O)CN(CCNC(=O)CN(CCNC(=O)CN(CCNC(=O)CN(CCNC(=O)CN(CCNC(=O)CN(CCNC(=O)CN(CCNC(=O)CN(CCNC(=O)CN(CCNC(=O)CN(CCNC(=O)CN(CCNC(=O)CN(CCNC(=O)CN(CCNC(=O)CN(CCNC(=O)CN(CCNC(=O)CN(CCNC(=O)CN(CCNC(=O)CN(CCNC(=O)CN)C(=O)Cn2cnc3c(N)ncnc32)C(=O)Cn2cnc3c(N)ncnc32)C(=O)Cn2cnc3c(N)ncnc32)C(=O)Cn2cnc3c(=O)[nH]c(N)nc32)C(=O)Cn2ccc(N)nc2=O)C(=O)Cn2ccc(=O)[nH]c2=O)C(=O)Cn2cnc3c(=O)[nH]c(N)nc32)C(=O)Cn2ccc(=O)[nH]c2=O)C(=O)Cn2ccc(N)nc2=O)C(=O)Cn2ccc(=O)[nH]c2=O)C(=O)Cn2cnc3c(=O)[nH]c(N)nc32)C(=O)Cn2cnc3c(=O)[nH]c(N)nc32)C(=O)Cn2ccc(N)nc2=O)C(=O)Cn2ccc(N)nc2=O)C(=O)Cn2cnc3c(N)ncnc32)C(=O)Cn2cnc3c(=O)[nH]c(N)nc32)C(=O)Cn2ccc(=O)[nH]c2=O)C(=O)Cn2ccc(N)nc2=O)C(=O)Cn2ccc(N)nc2=O)CC(=O)NCCN(CC(=O)NCC(=O)O)C(=O)Cn2cc(C)c(=O)[nH]c2=O)c(=O)[nH]c1=O`: the inhibition at 0.1 µM with T47D [1] and with T47D [4] was below 20% throughout. Moreover, the inhibition at 0.025 µM in the experiment with T47D [6] and with T47D [7] was below 20% in each case. In addition, the inhibition result with T47D [2] and with T47D [5] was “Active” each time.

What is called inhibition is the percentage by which the read-out fell short of the control.
